Measured values as given in article PMC4070457 (Drugs in R&D, 2014).

Legend:
[1] = Tolerability / toxicity observation during the pharmacokinetic studies; format: in vivo, Sprague-Dawley rats
Method in brief: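 Male Sprague-Dawley rats with jugular catheters were watched for toxic signs, including chromodacryorrhea, while on the pharmacokinetic study. Nine rats each received 25 mg/kg IV and 25 mg/kg PO (gavage) in saline, with sampling to 8 h. Separate IV dosing was at 10, 25 and 75 mg/kg. Animals were killed in a CO2 chamber after each study.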

HNSCC = details: oral dose of 25 mg/kg per day; cited from earlier work
[2] = Pharmacokinetics of FA after IV and oral; format: in vivo, Sprague-Dawley rats; details: for clearance: Sprague-Dawley, rat, serum, iv
[3] = cited from earlier work
[4] = oral 20 mg/kg, acyl carbon radiolabelled FA; cited from earlier work
[5] = cited from earlier work; remark: listed apart in the source

Q: Which “Toxicity (i.e., chromodacyrea)” value ([1]; 25 mg/kg IV and PO, nine animals) does the source give for `CCCCc1ccc(C(=O)O)nc1` [fusaric acid, 5-butlypicolinic acid] here?
A: not observed

Q: And the adverse effects ([1]; IV doses of 10, 25, and 75 mg/kg)?
A: no adverse effects observed

Q: And the “efficacy toward HNSCC” value (HNSCC)?
A: efficacious

Q: And the “time until FA serum concentration fell below the lower limit of quantitation (10 µM)” value ([2]; 25 mg/kg IV or PO, all animals)?
A: ≤ 4 h

Q: And the “Vd (apparent volume of distribution)” value ([2]; 25 mg/kg oral, average)?
A: 182 ± 27 mL

Q: What about the clearance ([2]; 10 mg/kg, 10 mg/kg IV) of the same compound?
A: 0.783 mL/min

Q: What about the clearance ([2]; 25 mg/kg, 25 mg/kg IV) of the same compound?
A: 1.35 mL/min

Q: What about the “FA excreted unchanged in the urine” value [3] of the same compound?
A: < 5%

Q: What about the “calculated FA concentration at peak radioactivity” value [4] of the same compound?
A: 42 ± 7.4 µg/mL

Q: What about the “dose at which adverse effects were observed” value [5] of the same compound?
A: 100 mg/kg
